According to ChEMBL document CHEMBL1955832, “Facile synthesis, characterization and pharmacological activities of 3,6-disubstituted 1,2,4-triazolo[3,4-b][1,3,4]thiadiazoles and 5,6-dihydro-3,6-disubstituted-1,2,4-triazolo[3,4-b][1,3,4]thiadiazoles” (2012):
Converted amounts (≈) assume the structure as drawn. The source made the active and inactive calls. The rule behind the calls is not given here.

Assays:
Rattus norvegicus = test: Antiinflammatory activity rat assessed as reduction of carrageenan-induced paw oedema at 100 mg/kg, po administered 30 mins before carrageenan challenge measured after 60 to 180 mins; type: functional, organism-based; set-up: dose 100 mg/kg
Outline: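 Rats randomly assigned, 100 mg/kg orally as suspension in 1% carboxymethyl cellulose, 30 min before carrageenan injected into right hind paw. Paw thickness measured with vernier callipers at 60, 120 and 180 min. Diclofenac reference; mean ± SEM, n = 6, vs vehicle control.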

Mus musculus [1] = test: Analgesic activity Wistar albino mouse assessed as tail withdrawal latency time at 100 mg/kg, po administered by intragastric tube after 60 mins (reference value: 1.363 +/- 0.1297 sec); type: functional
Mus musculus [2] = test: Analgesic activity Wistar albino mouse assessed as tail withdrawal latency time at 100 mg/kg, po administered by intragastric tube after 120 mins (reference value: 1.363 +/- 0.1297 sec); type: functional
Mus musculus [3] = test: Analgesic activity Wistar albino mouse assessed as tail withdrawal latency time at 100 mg/kg, po administered by intragastric tube after 180 mins (reference value: 1.363 +/- 0.1297 sec); type: functional
[4] = tested on: Radical scavenging activity; test: Antioxidant activity of the compound assessed as DPPH radical scavenging activity at 200 ug/ml after 20 mins; type: functional
Outline: (§1)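 Compound dissolved in methylene dichloride at the stated concentration, mixed with 4 mL 0.1 mM methanolic DPPH, held 20 min at ambient temperature; absorbance read at 517 nm. Scavenging % = (A_DPPH − A_test)/A_DPPH × 100. Triplicate; ascorbic acid positive control.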

[5] = tested on: Radical scavenging activity; test: Antioxidant activity of the compound assessed as DPPH radical scavenging activity at 400 ug/ml after 20 mins; type: functional; outline: as §1
[6] = tested on: Radical scavenging activity; test: Antioxidant activity of the compound assessed as DPPH radical scavenging activity at 800 ug/ml after 20 mins; type: functional; outline: as §1
Staphylococcus aureus [7] = test: Antibacterial activity against Staphylococcus aureus ATTC 25923 after 16 to 18 hrs by serial dilution method; type: functional
Outline: (§2)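 Serial drug dilutions in Mueller-Hinton broth adjusted to pH 5.0 with phosphate buffer, inoculated with standardized bacterial suspension, incubated 16–18 h at 37 °C; MIC taken as lowest concentration without conspicuous growth.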

Staphylococcus aureus [8] = test: Antibacterial activity against Staphylococcus aureus ATTC 25923 at MIC after 3 to 4 days by disc diffusion method; type: functional
Outline: (§3)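 Agar well diffusion: seeded agar plates dried 1 h at 37 °C, wells punched and filled with test compound at MIC level in DMSO; DMSO solvent control. Plates in triplicate, kept at 37 °C for 3–4 days; zone of inhibition read.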

Escherichia coli [9] = test: Antibacterial activity against Escherichia coli ATTC 25922 after 16 to 18 hrs by serial dilution method; type: functional; outline: as §2
Escherichia coli [10] = test: Antibacterial activity against Escherichia coli ATTC 25922 at MIC after 3 to 4 days by disc diffusion method; type: functional; outline: as §3
Pseudomonas aeruginosa [11] = test: Antibacterial activity against Pseudomonas aeruginosa ATTC 27853 after 16 to 18 hrs by serial dilution method; type: functional; outline: as §2
Pseudomonas aeruginosa [12] = test: Antibacterial activity against Pseudomonas aeruginosa ATTC 27853 at MIC after 3 to 4 days by disc diffusion method; type: functional; outline: as §3
Klebsiella pneumoniae [13] = test: Antibacterial activity against recultured Klebsiella pneumoniae after 16 to 18 hrs by serial dilution method; type: functional; outline: as §2
Klebsiella pneumoniae [14] = test: Antibacterial activity against recultured Klebsiella pneumoniae at MIC after 3 to 4 days by disc diffusion method; type: functional; outline: as §3
Talaromyces marneffei [15] = test: Antifungal activity against recultured Penicillium marneffei by serial plate dilution method; type: functional
Talaromyces marneffei [16] = test: Antifungal activity against recultured Penicillium marneffei at MIC after 3 to 4 days; type: functional
[17] = tested on: Trichophyton mentagrophytes; test: Antifungal activity against recultured Trichophyton mentagrophytes by serial plate dilution method; type: functional
[18] = tested on: Trichophyton mentagrophytes; test: Antifungal activity against recultured Trichophyton mentagrophytes at MIC after 3 to 4 days; type: functional
Aspergillus flavus [19] = test: Antifungal activity against Aspergillus flavus NCIM 524 by serial plate dilution method; type: functional
Aspergillus flavus [20] = test: Antifungal activity against Aspergillus flavus NCIM 524 at MIC after 3 to 4 days; type: functional
Aspergillus fumigatus [21] = test: Antifungal activity against Aspergillus fumigatus NCIM 902 by serial plate dilution method; type: functional
Aspergillus fumigatus [22] = test: Antifungal activity against Aspergillus fumigatus NCIM 902 at MIC after 3 to 4 days; type: functional

Row | Structure (SMILES) | MIC (Staphylococcus aureus [7]) [µM] | MIC (Escherichia coli [9]) [µM] | MIC (Pseudomonas aeruginosa [11]) [µM] | MIC (Klebsiella pneumoniae [13]) [µM] | MIC (Talaromyces marneffei [15]) [µM] | MIC [17] [µM] | MIC (Aspergillus flavus [19]) [µM] | Activity (Rattus norvegicus) | Time (Mus musculus [1]) [s] | Time (Mus musculus [2]) [s] | Time (Mus musculus [3]) [s] | inhibition [4] [%] | inhibition [5] [%] | inhibition [6] [%] | diameter of the inhibition zone (DIZ) (Staphylococcus aureus [8]) [mm] | diameter of the inhibition zone (DIZ) (Escherichia coli [10]) [mm] | diameter of the inhibition zone (DIZ) (Pseudomonas aeruginosa [12]) [mm] | diameter of the inhibition zone (DIZ) (Klebsiella pneumoniae [14]) [mm] | diameter of the inhibition zone (DIZ) (Talaromyces marneffei [16]) [mm] | diameter of the inhibition zone (DIZ) [18] [mm] | other results
1 | COc1ccc(Br)c(-c2nnc3n2NC(c2cccc(Cl)c2)S3)c1 (stereo unspecified) | 29.5 (≈ 12.5 µg/mL) | 29.5 (≈ 12.5 µg/mL) | 29.5 (≈ 12.5 µg/mL) | 29.5 (≈ 12.5 µg/mL) | 29.5 (≈ 12.5 µg/mL) | 29.5 (≈ 12.5 µg/mL) | 29.5 (≈ 12.5 µg/mL) | Active | 3.546 | 3.623 | 2.235 | 35.9 | 44.7 | 62.5 | 11 | 11 | 11 | 11 | 11 | 11 | diameter of the inhibition zone (DIZ) (Aspergillus flavus [20]): 11 mm; MIC (Aspergillus fumigatus [21]): 29.5 µM (≈ 12.5 µg/mL); diameter of the inhibition zone (DIZ) (Aspergillus fumigatus [22]): 11 mm
2 | COc1ccc(Br)c(-c2nnc3n2NC(c2ccc([N+](=O)[O-])cc2)S3)c1 (stereo unspecified) | 28.8 (≈ 12.5 µg/mL) | 28.8 (≈ 12.5 µg/mL) | 14.4 (≈ 6.25 µg/mL) | 14.4 (≈ 6.25 µg/mL) | 14.4 (≈ 6.25 µg/mL) | 28.8 (≈ 12.5 µg/mL) | 14.4 (≈ 6.25 µg/mL) | Active | 3.675 | 3.563 | 2.425 | 53.2 | 72.4 | 82.7 | 11 | 11 | 16 | 16 | 16 | 11 | diameter of the inhibition zone (DIZ) (Aspergillus flavus [20]): 16 mm; MIC (Aspergillus fumigatus [21]): 14.4 µM (≈ 6.25 µg/mL); diameter of the inhibition zone (DIZ) (Aspergillus fumigatus [22]): 16 mm
3 | COc1ccc(Br)c(-c2nnc3sc(-c4cc([N+](=O)[O-])cc([N+](=O)[O-])c4)nn23)c1 | 13.1 (≈ 6.25 µg/mL) | 13.1 (≈ 6.25 µg/mL) | 26.2 (≈ 12.5 µg/mL) | 13.1 (≈ 6.25 µg/mL) | 26.2 (≈ 12.5 µg/mL) | 13.1 (≈ 6.25 µg/mL) | 13.1 (≈ 6.25 µg/mL) | Active | 3.675 | 3.563 | 2.425 | 58.5 | 68.4 | 78 | 16 | 16 | 11 | 16 | 11 | 16 | diameter of the inhibition zone (DIZ) (Aspergillus flavus [20]): 16 mm; MIC (Aspergillus fumigatus [21]): 13.1 µM (≈ 6.25 µg/mL); diameter of the inhibition zone (DIZ) (Aspergillus fumigatus [22]): 16 mm
4 | COc1ccc(C2Nn3c(nnc3-c3cc(OC)ccc3Br)S2)cc1 (stereo unspecified) | 29.8 (≈ 12.5 µg/mL) | 29.8 (≈ 12.5 µg/mL) | 29.8 (≈ 12.5 µg/mL) | 29.8 (≈ 12.5 µg/mL) | 14.9 (≈ 6.25 µg/mL) | 29.8 (≈ 12.5 µg/mL) | 29.8 (≈ 12.5 µg/mL) | Active | 3.468 | 3.334 | 2.841 | 40.6 | 65.9 | 77.9 | 11 | 11 | 11 | 11 | 16 | 11 | diameter of the inhibition zone (DIZ) (Aspergillus flavus [20]): 11 mm; MIC (Aspergillus fumigatus [21]): 14.9 µM (≈ 6.25 µg/mL); diameter of the inhibition zone (DIZ) (Aspergillus fumigatus [22]): 16 mm

Further molecules by falling MIC (Staphylococcus aureus [7]), results first:

Row | MIC (Staphylococcus aureus [7]) [µM] | MIC (Escherichia coli [9]) [µM] | MIC (Pseudomonas aeruginosa [11]) [µM] | MIC (Klebsiella pneumoniae [13]) [µM] | MIC (Talaromyces marneffei [15]) [µM] | MIC [17] [µM] | MIC (Aspergillus flavus [19]) [µM] | Structure (SMILES) | Activity (Rattus norvegicus) | Time (Mus musculus [1]) [s] | Time (Mus musculus [2]) [s] | Time (Mus musculus [3]) [s] | inhibition [4] [%] | inhibition [5] [%] | inhibition [6] [%] | diameter of the inhibition zone (DIZ) (Staphylococcus aureus [8]) [mm] | diameter of the inhibition zone (DIZ) (Escherichia coli [10]) [mm] | diameter of the inhibition zone (DIZ) (Pseudomonas aeruginosa [12]) [mm] | diameter of the inhibition zone (DIZ) (Klebsiella pneumoniae [14]) [mm] | diameter of the inhibition zone (DIZ) (Talaromyces marneffei [16]) [mm] | diameter of the inhibition zone (DIZ) [18] [mm] | other results
5 | 29.5 (≈ 12.5 µg/mL) | 14.8 (≈ 6.25 µg/mL) | 14.8 (≈ 6.25 µg/mL) | 14.8 (≈ 6.25 µg/mL) | 16.1 (≈ 6.8 µg/mL) | 16.1 (≈ 6.8 µg/mL) | 16.1 (≈ 6.8 µg/mL) | COc1ccc(Br)c(-c2nnc3n2NC(c2ccc(Cl)cc2)S3)c1 (stereo unspecified) | Active | 3.675 | 3.563 | 2.425 | 42.3 | 48.1 | 63.4 | 11 | 16 | 16 | 16 | 11 | 16 | diameter of the inhibition zone (DIZ) (Aspergillus flavus [20]): 16 mm; MIC (Aspergillus fumigatus [21]): 16.1 µM (≈ 6.8 µg/mL); diameter of the inhibition zone (DIZ) (Aspergillus fumigatus [22]): 16 mm
6 | 28.9 (≈ 12.5 µg/mL) | 28.9 (≈ 12.5 µg/mL) | 28.9 (≈ 12.5 µg/mL) | 28.9 (≈ 12.5 µg/mL) | 14.5 (≈ 6.25 µg/mL) | 14.5 (≈ 6.25 µg/mL) | 14.5 (≈ 6.25 µg/mL) | COc1ccc(Br)c(-c2nnc3sc(-c4ccc([N+](=O)[O-])cc4)nn23)c1 | Active | 3.375 | 3.263 | 2.663 | 62.9 | 68.1 | 71.9 | 11 | 11 | 11 | 11 | 16 | 16 | diameter of the inhibition zone (DIZ) (Aspergillus flavus [20]): 16 mm; MIC (Aspergillus fumigatus [21]): 14.5 µM (≈ 6.25 µg/mL); diameter of the inhibition zone (DIZ) (Aspergillus fumigatus [22]): 16 mm
7 | 27.4 (≈ 12.5 µg/mL) | 13.7 (≈ 6.25 µg/mL) | 13.7 (≈ 6.25 µg/mL) | 13.7 (≈ 6.25 µg/mL) | 13.7 (≈ 6.25 µg/mL) | 13.7 (≈ 6.25 µg/mL) | 27.4 (≈ 12.5 µg/mL) | COc1ccc(Br)c(-c2nnc3sc(-c4cc(Cl)cc(Cl)c4)nn23)c1 | Active | 3.421 | 3.075 | 2.388 | 49.8 | 54.3 | 66.8 | 11 | 16 | 16 | 16 | 16 | 16 | diameter of the inhibition zone (DIZ) (Aspergillus flavus [20]): 11 mm; MIC (Aspergillus fumigatus [21]): 13.7 µM (≈ 6.25 µg/mL); diameter of the inhibition zone (DIZ) (Aspergillus fumigatus [22]): 16 mm
